Assay results taken from ChEMBL document CHEMBL4138314, “Synthesis and Evaluation of N-Phenyl-3-sulfamoyl-benzamide Derivatives as Capsid Assembly Modulators Inhibiting Hepatitis B Virus (HBV)” (J Med Chem, 2018).

Legend:
[1] = Cmax in C57BL/6 mouse at 50 mg/kg, po by LC-MS/MS analysis; assay type: ADME, organism-based; set-up: dose 50 mg/kg, route oral; details: in vivo
[2] = AUC (0 to 24 hrs) in humanized mouse at 50 mg/kg, sc for 8 days measured on day 8 post last dose by LC-MS/MS analysis; assay type: ADME, organism-based; set-up: time < 24 hr, dose 50 mg/kg, route subcutaneous; details: in vivo
[3] = Half life in C57BL/6 mouse at 50 mg/kg, po by LC-MS/MS analysis; assay type: ADME, organism-based; details: in vivo
How it was run: (§1)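 Single-dose PK in C57BL/6 mice after intravenous or oral dosing, with oral doses of 10 and 50 mg/kg; plasma clearance and volume of distribution taken from the i.v. arm.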

[4] = AUC (0 to last) in C57BL/6 mouse at 50 mg/kg, sc by LC-MS/MS analysis; assay type: ADME, organism-based; set-up: dose 50 mg/kg, time 0 - last, route subcutaneous; details: in vivo
[5] = Tmax in humanized mouse at 200 mg/kg, sc for 8 days measured on day 8 post last dose by LC-MS/MS analysis; assay type: ADME, organism-based; details: in vivo
[6] = AUC (0 to last) in C57BL/6 mouse at 10 mg/kg, po by LC-MS/MS analysis; assay type: ADME, organism-based; set-up: dose 10 mg/kg, time 0 - last, route oral; details: in vivo; how it was run: as §1
[7] = target: Cytochrome P450 2C19 (Homo sapiens, UniProt P33261); assay: Inhibition of CYP2C19 (unknown origin); assay type: ADME
[8] = target: T1, Cytochrome P450 1A2 (Homo sapiens, UniProt P05177); assay: Inhibition of CYP1A2 (unknown origin); assay type: ADME
T1 sequence (P05177 whole entry): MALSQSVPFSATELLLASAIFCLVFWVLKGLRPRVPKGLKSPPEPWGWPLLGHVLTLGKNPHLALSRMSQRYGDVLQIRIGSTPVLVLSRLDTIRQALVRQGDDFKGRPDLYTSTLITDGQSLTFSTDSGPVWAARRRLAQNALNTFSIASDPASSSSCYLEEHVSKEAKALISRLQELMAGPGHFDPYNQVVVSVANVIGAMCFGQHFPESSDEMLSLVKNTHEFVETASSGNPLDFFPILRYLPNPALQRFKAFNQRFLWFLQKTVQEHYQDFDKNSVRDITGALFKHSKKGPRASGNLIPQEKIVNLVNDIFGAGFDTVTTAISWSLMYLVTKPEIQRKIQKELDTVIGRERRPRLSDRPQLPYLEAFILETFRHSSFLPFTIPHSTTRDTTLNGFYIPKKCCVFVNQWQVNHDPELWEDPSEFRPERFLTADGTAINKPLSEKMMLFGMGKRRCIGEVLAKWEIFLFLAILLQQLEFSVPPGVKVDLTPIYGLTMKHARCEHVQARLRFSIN

[9] = Unbound fraction in mouse plasma; assay type: ADME, cell-free

Cytochrome P450 2C19, sequence (P33261 whole entry): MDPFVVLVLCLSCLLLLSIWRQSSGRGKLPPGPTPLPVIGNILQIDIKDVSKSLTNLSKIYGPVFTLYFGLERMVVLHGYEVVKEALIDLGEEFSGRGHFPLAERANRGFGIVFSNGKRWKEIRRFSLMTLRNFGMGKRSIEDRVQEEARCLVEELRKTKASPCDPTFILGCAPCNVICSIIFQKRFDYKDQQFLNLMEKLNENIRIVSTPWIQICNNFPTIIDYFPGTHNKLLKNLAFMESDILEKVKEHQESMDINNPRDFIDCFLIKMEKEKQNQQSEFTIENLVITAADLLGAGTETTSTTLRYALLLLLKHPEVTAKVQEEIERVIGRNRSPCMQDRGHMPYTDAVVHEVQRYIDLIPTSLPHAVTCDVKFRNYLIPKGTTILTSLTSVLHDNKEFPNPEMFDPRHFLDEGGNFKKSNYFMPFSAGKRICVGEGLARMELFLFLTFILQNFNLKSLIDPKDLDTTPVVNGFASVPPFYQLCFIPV

Cc1cc(NC(=O)c2cccc(S(=O)(=O)N[C@H]3CCOC3)c2)ccc1F
Cmax [1]: 9440 ng/mL | AUC at 24 h [2]: 19200 ng·h/mL | half-life [3]: 2.4 h | AUC(0-t) [4]: 16900 ng·h/mL | Tmax [5]: 1 h | AUC(0-t) [6]: 1990 ng·h/mL | IC50 [7]: > 10 µM | IC50 [8]: > 10 µM | fraction unbound [9]: 0.126
